# “And” between values parts separate entries of the source, which are not always exact repeats. Equal values may be shown once.
# Legend:
# Assay type in all cases: functional
# [1] = tested on: Mus musculus; test: Antitumor activity against L1210 ttumor in mice, at a dose of 200 mg/kg per ip administration.; conditions: route intraperitoneal
# Outline: (§1)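 Tumors implanted ip on day 0: B16 melanoma (0.5 mL of 1:10 brei) in BDF1 mice, and L1210 or P388 leukemia (10^6 cells) in CDF1 mice. Compound was given ip in physiologic saline daily on days 1–9. Read-out was % increase in life span versus vehicle-treated tumored controls, with body-weight change difference also recorded. Six mice per dose, three in some P388 groups.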
# [2] = tested on: Mus musculus; test: Percent increase in life span of drug-treated mice relative to tumored, vehicle treated controls at a dose of 800 mg/kg ip.; conditions: Mus musculus, ip
# Outline: (§2)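 Tumors implanted day 0: B16 melanoma as 0.5 mL of 1:10 brei into BDF1 mice; L1210 or P388 leukemia as 10^6 cells into CDF1 mice, ip or sc. Drug was given in physiologic saline by ip or oral route, QD 1-9. %ILS was calculated against saline-treated tumored controls, with body-weight change difference as the toxicity read-out. Six mice per dose in most experiments.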
# [3] = tested on: Mus musculus; test: Percent increase in life span of drug-treated mice relative to tumored, vehicle treated controls at a dose of 400 mg/kg ip.; conditions: Mus musculus, ip; outline: as §2
# [4] = tested on: Mus musculus; test: Percent increase in life span of drug-treated mice relative to tumored, vehicle treated controls at a dose of 200 mg/kg ip.; conditions: Mus musculus, ip; outline: as §2
# [5] = tested on: Mus musculus; test: Antitumor activity against L1210 tumor in mice, at a dose of 800 mg/kg per ip administration.; conditions: route intraperitoneal; outline: as §1
# [6] = tested on: Mus musculus; test: Antitumor activity against L1210 tumor in mice, at a dose of 400 mg/kg per ip administration.; conditions: route intraperitoneal; outline: as §1
# [7] = tested on: Mus musculus; test: Percent increase in life span of drug-treated mice relative to tumored, vehicle treated controls at a dose of 2.5 mg/kg ip.; outline: as §2
# [8] = tested on: Mus musculus; test: Percent increase in life span of drug-treated mice relative to tumored, vehicle treated controls at a dose of 1.25 mg/kg ip.; outline: as §2
# [9] = tested on: Mus musculus; test: Antitumor activity against L1210 tumor in mice, at a dose of 1.11 mg/kg per ip administration.; conditions: route intraperitoneal; outline: as §1
# [10] = tested on: Mus musculus; test: Antitumor activity against P388 tumor in mice, at a dose of 1.67 mg/kg per ip administration.; conditions: route intraperitoneal; outline: as §1
# [11] = tested on: Mus musculus; test: Antitumor activity against L1210 tumor in mice, at a dose of 1.67 mg/kg per ip administration.; conditions: route intraperitoneal; outline: as §1
# [12] = tested on: Mus musculus; test: Antitumor activity against L1210 tumor in mice, at a dose of 0.68 mg/kg per ip administration.; conditions: route intraperitoneal; outline: as §1
# [13] = tested on: Mus musculus; test: Percent increase in life span of drug-treated mice relative to tumored, vehicle treated controls at a dose of 1.67 mg/kg ip.; outline: as §2
# [14] = tested on: Mus musculus; test: Antitumor activity against P388 tumor in mice, at a dose of 2.5 mg/kg per ip administration.; conditions: route intraperitoneal; outline: as §1
# [15] = tested on: Mus musculus; test: Antitumor activity against P388 tumor in mice, at a dose of 1.11 mg/kg per ip administration.; conditions: route intraperitoneal; outline: as §1
# [16] = tested on: Mus musculus; test: Antitumor activity against L1210 tumor in mice, at a dose of 2.5 mg/kg per ip administration.; conditions: route intraperitoneal; outline: as §1
# [17] = tested on: Mus musculus; test: Percent increase in life span of drug-treated mice relative to tumored, vehicle treated controls at a dose of 3.75 mg/kg ip.; outline: as §2
# [18] = tested on: Mus musculus; test: Antitumor activity against L1210 tumor in mice, at a dose of 1.25 mg/kg per ip administration.; conditions: route intraperitoneal; outline: as §1
# [19] = tested on: Mus musculus; test: Antitumor activity against P388 tumor in mice, at a dose of 3.75 mg/kg per ip administration.; conditions: route intraperitoneal; outline: as §1
# [20] = tested on: Mus musculus; test: Percent increase in life span of drug-treated mice relative to tumored, vehicle treated controls at a dose of 1.11 mg/kg ip.; outline: as §2
# [21] = tested on: Mus musculus; test: Percent increase in life span of drug-treated mice relative to tumored, vehicle treated controls at a dose of 0.68 mg/kg ip.; outline: as §2
smiles,measurement,setting,value
O=c1ncccn1[C@@H]1O[C@H](CO)[C@@H](O)[C@@H]1F,Weight change difference,[1],1 g
same,ILS at 800 mg/kg,[2],43%
same,ILS at 400 mg/kg,[3],37%
same,ILS at 200 mg/kg,[4],31%
same,Weight change difference,[5],1 g
same,Weight change difference,[6],0 g
O=c1ncc(F)cn1C1O[C@H](CO)[C@@H](O)[C@H]1O (stereo partly specified),ILS,[7],137% [middle of 4 runs]
same,ILS at 1.25 mg/kg,[8],75%
same,Weight change difference,[9],0 g
same,Weight change difference,[10],-2 g
same,Weight change difference,[11],-1 g
same,Weight change difference,[12],0 g
same,ILS,[13],118% and 45% and 50%
same,Weight change difference,[14],-2 g
same,Weight change difference,[15],-1 g
same,Weight change difference,[16],-1 g and -2 g
same,ILS at 3.75 mg/kg,[17],60%
same,Weight change difference,[18],0 g
same,Weight change difference,[19],-2 g
same,ILS,[20],75% and 50%
same,ILS at 0.68 mg/kg,[21],62%
